According to ChEMBL document CHEMBL1240347, “MK-7009, a potent and selective inhibitor of hepatitis C virus NS3/4A protease” (Antimicrob Agents Chemother, 2010):

Assays:
[1] = Plasma clearance in rhesus monkey at 2 mg/kg, iv by LC/MS/MS analysis; type: ADME, organism-based, Macaca mulatta; design: dose 2 mg/kg, route intravenous
Summary of the method: (§1)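 Fasted animals received an IV bolus in DMSO at 1.0 ml/kg for rats and 0.1 ml/kg for dogs and rhesus monkeys, at 2 mg/kg; n = 3 per species. Blood was drawn into EDTA tubes at set times, and plasma was separated by centrifugation and stored at −70°C. Drug was quantified by LC/MS/MS after protein precipitation.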

[2] = AUC (0-24 hrs) in rat at 2 mg/kg, iv by LC/MS/MS analysis; type: ADME, organism-based; design: time < 24 hr, dose 2 mg/kg, route intravenous; settings: plasma
Summary of the method: (§2)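 Fasted animals received an intravenous bolus in DMSO at 1.0 ml/kg (rat), 0.1 ml/kg (dog) or 0.1 ml/kg (rhesus), with n = 3. Blood was drawn into EDTA tubes, and plasma was separated by centrifugation and stored at −70°C. Drug was quantified by LC/MS/MS after protein precipitation.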

Cathepsin K = molecular target: T1, Cathepsin K (Homo sapiens, UniProt P43235); test: Inhibition of human Cathepsin K
T1 sequence (P43235 whole entry): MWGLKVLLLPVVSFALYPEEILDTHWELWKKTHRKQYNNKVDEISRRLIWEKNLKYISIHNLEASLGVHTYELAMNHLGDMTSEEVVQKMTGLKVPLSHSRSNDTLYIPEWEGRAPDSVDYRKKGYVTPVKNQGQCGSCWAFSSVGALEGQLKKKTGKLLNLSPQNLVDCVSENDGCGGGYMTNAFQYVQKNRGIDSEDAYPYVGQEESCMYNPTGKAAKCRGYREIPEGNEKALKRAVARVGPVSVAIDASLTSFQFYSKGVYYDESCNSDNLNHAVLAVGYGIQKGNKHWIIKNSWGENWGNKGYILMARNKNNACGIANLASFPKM

[3] = Cmax in Chimpanzee at 10 mg/kg, po by LC/MS/MS analysis; type: ADME, organism-based, Pan troglodytes; design: dose 10 mg/kg, route oral; settings: in vivo
Summary of the method: (§3)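 Two HCV-uninfected chimpanzees (about 57 and 52 kg) drank the dose voluntarily in a chocolate milk vehicle (0.67 ml/kg). EDTA plasma was stored at −70°C and quantified by LC/MS/MS after protein precipitation.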

[4] = Plasma clearance in rat at 2 mg/kg, iv by LC/MS/MS analysis; type: ADME, organism-based; design: dose 2 mg/kg, route intravenous; summary of the method: as §1
Hepatitis C virus [5] = test: Antiviral activity against Hepatitis C virus containing NS3/R155K protease mutant activity by TaqMan-based assay; type: functional, organism-based, Hepacivirus hominis
Summary of the method: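 Panel of stable HCV replicon cell lines carrying NS3 protease mutations. Replicon RNA read out by a TaqMan-based assay, and EC50 values determined.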

[6] = AUC (0-24 hrs) in dog at 5 mg/kg, po by LC/MS/MS analysis; type: ADME, organism-based, Canis lupus familiaris; design: time < 24 hr, dose 5 mg/kg, route oral; settings: plasma
Summary of the method: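 Dosed orally as a solution in polyethylene glycol 400 (2.0 ml/kg), with n = 3. EDTA plasma was centrifuged off and held at −70°C. Drug levels were determined by LC/MS/MS following protein precipitation.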

Cathepsin B = Cathepsin B (Homo sapiens, UniProt P07858); test: Inhibition of human Cathepsin B
[7] = Inhibition of Hepatitis C virus genotype 2b NS3/4A protease activity; design: species or system Hepatitis C virus subtype 2b
Summary of the method: (§4)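 Recombinant NS3/4A protease was expressed in and purified from E. coli. Inhibition was measured by a time-resolved, internally quenched fluorescence assay at low enzyme concentration. Kis were reported.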

Procathepsin L = Procathepsin L (Homo sapiens, UniProt P07711); test: Inhibition of human Cathepsin L
[8] = Metabolic stability in rhesus monkey liver assessed as drug level at 5 mg/kg, po after 24 hrs by LC/MS/MS analysis; type: ADME, organism-based, Macaca mulatta; design: dose 5 mg/kg, route oral; settings: read-out: Drug uptake
Summary of the method: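 Single oral dose in polyethylene glycol 400 (2.0 ml/kg). A liver biopsy (~200 μl) was taken under sedation and homogenized in 4 volumes of deionized water. Drug was quantified by LC/MS/MS after protein precipitation.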

Cathepsin L2 = molecular target: T2, Cathepsin L2 (Homo sapiens, UniProt O60911); test: Inhibition of human Cathepsin V
T2 sequence (O60911 whole entry): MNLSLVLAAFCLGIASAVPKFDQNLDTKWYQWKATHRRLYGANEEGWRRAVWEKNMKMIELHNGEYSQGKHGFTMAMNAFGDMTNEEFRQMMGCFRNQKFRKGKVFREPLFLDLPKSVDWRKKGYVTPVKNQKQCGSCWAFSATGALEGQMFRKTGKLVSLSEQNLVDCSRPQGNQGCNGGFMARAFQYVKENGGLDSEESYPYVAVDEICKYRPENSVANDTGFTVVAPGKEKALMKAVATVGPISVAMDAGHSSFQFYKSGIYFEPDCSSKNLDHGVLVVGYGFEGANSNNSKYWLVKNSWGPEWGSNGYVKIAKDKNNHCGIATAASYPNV

[9] = Half life in rat at 2 mg/kg, iv by LC/MS/MS analysis; type: ADME, organism-based; design: dose 2 mg/kg, route intravenous; settings: in vivo; summary of the method: as §2
[10] = AUC (0-24 hrs) in rhesus monkey at 2 mg/kg, iv by LC/MS/MS analysis; type: ADME, organism-based, Macaca mulatta; design: time < 24 hr, dose 2 mg/kg, route intravenous; settings: plasma; summary of the method: as §2
Neutrophil elastase = molecular target: T3, Neutrophil elastase (Homo sapiens, UniProt P08246); test: Inhibition of human Neutrophil elastase 2
T3 sequence (P08246 whole entry): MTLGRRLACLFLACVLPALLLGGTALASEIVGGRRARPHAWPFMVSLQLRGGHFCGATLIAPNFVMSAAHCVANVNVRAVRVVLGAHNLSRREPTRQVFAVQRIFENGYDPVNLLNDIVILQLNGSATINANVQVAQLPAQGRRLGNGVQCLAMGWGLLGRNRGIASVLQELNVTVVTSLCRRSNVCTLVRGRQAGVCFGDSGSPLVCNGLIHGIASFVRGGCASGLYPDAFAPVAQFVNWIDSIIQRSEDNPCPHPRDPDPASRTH

[11] = Metabolic stability in chimpanzee liver assessed as drug level at 10 mg/kg, po after 12 hrs by LC/MS/MS analysis; type: ADME, organism-based, Pan troglodytes; design: dose 10 mg/kg, route oral; settings: read-out: Drug uptake
Summary of the method: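 Two uninfected chimpanzees were dosed orally in chocolate milk vehicle (0.67 ml/kg). A liver biopsy (~200 μl) was taken under sedation at the single 12-h time point, homogenized in 4 volumes of deionized water, and analysed by LC/MS/MS after protein precipitation.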

Hepatitis C virus [12] = test: Inhibition of Hepatitis C virus genotype 1b NS3/4A protease activity; design: species or system Hepatitis C virus subtype 1b; summary of the method: as §4
[13] = AUC (0-24 hrs) in chimpanzee at 10 mg/kg, po by LC/MS/MS analysis; type: ADME, organism-based, Pan troglodytes; design: time < 24 hr, dose 10 mg/kg, route oral; settings: plasma; summary of the method: as §3
[14] = molecular target: Chymotrypsin-like elastase family member 1 (Homo sapiens, UniProt Q9UNI1); test: Inhibition of human Pancreatic elastase 1
Serine protease 1 = Serine protease 1 (Homo sapiens, UniProt P07477); test: Inhibition of human Trypsin activity
Hepatitis C virus [15] = test: Antiviral activity against Hepatitis C virus containing NS3/Q41R protease mutant activity by TaqMan-based assay; type: functional, organism-based, Hepacivirus hominis
[16] = AUC (0-24 hrs) in dog at 2 mg/kg, iv by LC/MS/MS analysis; type: ADME, organism-based, Canis lupus familiaris; design: time < 24 hr, dose 2 mg/kg, route intravenous; settings: plasma; summary of the method: as §2

Sequence of Serine protease 1 (P07477 whole entry): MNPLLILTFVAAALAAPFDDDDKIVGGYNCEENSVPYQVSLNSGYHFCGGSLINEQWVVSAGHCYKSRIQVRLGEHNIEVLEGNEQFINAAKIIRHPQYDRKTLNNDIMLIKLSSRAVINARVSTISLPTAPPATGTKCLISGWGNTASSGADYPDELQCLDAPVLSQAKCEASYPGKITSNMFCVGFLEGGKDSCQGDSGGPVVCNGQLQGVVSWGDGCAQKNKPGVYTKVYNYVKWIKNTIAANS
Sequence of Procathepsin L (P07711 whole entry): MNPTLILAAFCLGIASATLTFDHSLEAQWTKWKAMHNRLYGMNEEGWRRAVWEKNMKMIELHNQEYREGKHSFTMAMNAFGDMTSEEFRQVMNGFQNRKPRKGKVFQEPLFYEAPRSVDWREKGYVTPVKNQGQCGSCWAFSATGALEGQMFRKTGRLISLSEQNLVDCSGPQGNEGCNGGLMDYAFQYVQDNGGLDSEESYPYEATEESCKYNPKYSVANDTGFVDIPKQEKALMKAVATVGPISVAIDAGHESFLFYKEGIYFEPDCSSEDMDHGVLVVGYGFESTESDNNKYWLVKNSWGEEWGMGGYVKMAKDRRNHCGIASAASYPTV
Sequence of Chymotrypsin-like elastase family member 1 (Q9UNI1 whole entry): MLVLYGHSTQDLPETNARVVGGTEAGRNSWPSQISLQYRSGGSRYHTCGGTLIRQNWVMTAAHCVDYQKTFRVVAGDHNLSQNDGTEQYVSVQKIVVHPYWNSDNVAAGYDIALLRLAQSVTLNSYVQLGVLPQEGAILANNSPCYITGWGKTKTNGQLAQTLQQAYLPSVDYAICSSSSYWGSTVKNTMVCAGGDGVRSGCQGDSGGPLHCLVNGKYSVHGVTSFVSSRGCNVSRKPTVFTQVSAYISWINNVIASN

## CC[C@@H]1C[C@]1(NC(=O)[C@@H]1C[C@@H]2CN1C(=O)[C@H](C(C)(C)C)NC(=O)OCC(C)(C)CCCCc1cccc3c1CN(C3)C(=O)O2)C(=O)NS(=O)(=O)C1CC1 [VANIPREVIR]
[1]
  clearance: 18 mL/min/kg
[2]
  AUC(0-t) at 24 h: 0.6 µM·h
Cathepsin K
  IC50: > 10000 nM
[3]
  Cmax: 900 nM
[4]
  clearance: 74 mL/min/kg
Hepatitis C virus [5]
  EC50: 350 nM
[6]
  AUC(0-t) at 24 h: 1.2 µM·h
Cathepsin B
  IC50: > 10000 nM
[7]
  Ki: 1.4 nM
Procathepsin L
  IC50: > 10000 nM
[8]
  concentration at 24 h: 200 nM
Cathepsin L2
  IC50: > 10000 nM
[9]
  half-life: 54 min
[10]
  AUC(0-t) at 24 h: 2.5 µM·h
Neutrophil elastase
  IC50: > 10000 nM
[11]
  concentration at 12 h: 31000 nM
Hepatitis C virus [12]
  Ki: 0.06 nM
[13]
  AUC(0-t) at 24 h: 5.2 µM·h
[14]
  IC50: > 10000 nM
Serine protease 1
  IC50: > 10000 nM
Hepatitis C virus [15]
  EC50: 5.2 nM
[16]
  AUC(0-t) at 24 h: 4.1 µM·h
